# UCH37 inh: inhibitors of human UCH37 deubiquitinase, primary screen, biochemical, Ub-AMC cleavage, fluorescence; Ubiquitin carboxyl-terminal hydrolase isozyme L5 (Homo sapiens), Q9Y5K5; purified proteasome/UCH37; inhibition, % (concentration not given with the values); 330,000 tested, 0.33% active;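 active = mean inhibition over replicate wells above about 20%, limit read from the data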;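 note: 0% = compound-free wells with enzyme and 100% = wells lacking proteasome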
#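 Schedule: 30 min plus 25 min, room temperature / Material: human UCH37 within purified proteasomes / Technique: AMC fluorescence intensity at 355/460 nm / Buffer or medium: pH 7.4 Tris-HCl (50 mM) with ovalbumin, ATP-MgCl2, DTT / Controls: wells without proteasome as full block, compound-free enzyme plus substrate as uninhibited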
# SENP1 FRET inh: human SENP1 catalytic domain inhibitors, primary screen, biochemical, FRET, uHTS; Sentrin-specific protease 1 (Homo sapiens), Q9P0U3; recombinant SENP1 catalytic domain, CyPet-SUMO1-YPet FRET cleavage; inhibition, % at 10 µM; 360,000 tested, 0.21% active; AID 624204, 2012;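 active = inhibition at least 30% at 10 µM, raw YFP signal under a set limit, fluorescence ratio 0.5 to 1.5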;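 note: 0% = enzyme with DMSO and 100% = no enzyme wells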
# Target sequence (Q9P0U3 419-644 limits assumed): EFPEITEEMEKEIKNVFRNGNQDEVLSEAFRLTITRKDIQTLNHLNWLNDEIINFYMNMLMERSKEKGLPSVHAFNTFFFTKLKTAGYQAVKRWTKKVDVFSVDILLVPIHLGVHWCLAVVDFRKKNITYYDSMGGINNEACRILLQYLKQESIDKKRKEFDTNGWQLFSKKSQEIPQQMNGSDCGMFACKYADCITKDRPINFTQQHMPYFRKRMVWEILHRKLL
#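 Test system: recombinant human SENP1 catalytic domain, His6-tagged / Medium: pH 8 Tris buffer with EDTA, NaCl, BME, BSA, NP40, catalase / Also added: SUMO1 FRET substrate flanked by Cypet and Ypet, 25 nM / Times: 50 min reaction at room temperature / Signal: FRET, CFP and YFP emission / Control set: no-enzyme low control and enzyme-plus-DMSO high control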
# SENP8 block-1: SENP8 protease inhibitors, primary screen, biochemical, luminescence; AID 2540, 2010; 330,000 tested, 1.2% active; purified SENP8, Z-RLRGG-aminoluciferin cleavage; inhibition, % at 10 µM; in the data active = inhibition above about 50%
# Target sequence (Q96LD8 whole entry, looked up): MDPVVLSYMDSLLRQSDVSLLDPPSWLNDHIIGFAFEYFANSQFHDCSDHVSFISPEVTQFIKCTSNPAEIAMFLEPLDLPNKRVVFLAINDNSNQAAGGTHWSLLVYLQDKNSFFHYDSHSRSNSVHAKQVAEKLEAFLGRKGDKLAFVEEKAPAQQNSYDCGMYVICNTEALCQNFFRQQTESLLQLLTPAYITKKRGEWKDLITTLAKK
# SENP7 inh: SENP7 protease inhibitors, primary screen, biochemical, luminescence, uHTS; inhibition, % at 5 µM; 330,000 tested, 1.5% active; recombinant SENP7, Z-RLRGG-aminoluciferin luminescence, 40 min;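 active = inhibition above about 50% at the single test dose, limit read from the data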;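 note: plate controls were DMSO with enzyme for no effect and no enzyme buffer wells for full effect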
# SENP8 block-2: human SENP8 protease inhibitors, primary screen, biochemical, fluorescence, Nedd8 protein substrate, uHTS | Sentrin-specific protease 8 (Homo sapiens), Q96LD8 | recombinant SENP8 | inhibition, % at 20 µM | 360,000 tested, 0.64% active | AID 602440, 2012; in the data active = inhibition mostly above about 40%, no sharp cut-off; inactive = mostly below about 27%
# SENP6 inh: SENP6 protease inhibitors, primary screen, biochemical, luminescence, uHTS | Sentrin-specific protease 6 (Homo sapiens), Q9GZR1 | Recombinant SENP6 catalytic domain, aminoluciferin luminescence | inhibition, % at 10 µM | 330,000 tested, 1.8% active;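 active = inhibition above about 50% at the single tested dose, limit read from the data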;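 note: plate controls were DMSO wells with enzyme for no effect and DMSO wells lacking enzyme for full effect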
# SENP8 confirm: SENP8 protease inhibitors, retest, confirmation, biochemical, luminescence, single concentration; shares compounds with SENP7 inh; Recombinant SENP8, Z-RLRGG-aminoluciferin luminescence, 60 min; inhibition, % at 12.5 µM; 6,200 tested, 40% active; AID 488912, 2010;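 active = mean inhibition across replicates above about 50%, limit read from the data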
# SENP6 confirm: SENP6 protease inhibitors, confirmation, biochemical, luminescence, single concentration; recombinant SENP6, Z-RLRGG-aminoluciferin luminescence; shares compounds with SENP7 inh; inhibition, % at 12.5 µM; 6,200 tested, 58% active; AID 488915, 2010
# SENP7 conf: SENP7 protease inhibitors, retest, confirmation, biochemical, luminescence, single concentration | shares compounds with SENP7 inh | recombinant SENP7, Z-RLRGG-aminoluciferin luminescence, 40 min | inhibition, % at 12.5 µM | 6,200 tested, 69% active
# Casp3 select: caspase-3 protease inhibitors, confirmation, selectivity assay for SENP inhibitor project, biochemical, single concentration; shares compounds with SENP7 inh; purified caspase-3, Z-DEVD-aminoluciferin luminescence, 60 min; inhibition, % at 12.5 µM; 6,200 tested, 60% active; AID 488918, 2010;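 active = mean inhibition above about 50%, limit read from the data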;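 note: plate controls were enzyme with DMSO for no effect and wells without caspase-3 for full effect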
# Target sequence (P42574 28-227 limits assumed): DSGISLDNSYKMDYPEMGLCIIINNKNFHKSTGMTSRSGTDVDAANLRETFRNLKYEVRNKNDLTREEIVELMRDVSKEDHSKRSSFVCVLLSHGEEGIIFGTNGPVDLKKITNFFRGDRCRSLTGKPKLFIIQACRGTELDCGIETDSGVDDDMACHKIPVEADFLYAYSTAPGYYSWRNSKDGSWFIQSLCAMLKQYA
# Luc interf: interferes with luciferase luminescence in SENP counter-screen; shares compounds with SENP7 inh; Pre-incubated SENP8/Z-RLRGG-aminoluciferin, luciferase luminescence interference; inhibition, % at 12.5 µM; 6,200 tested, 39% active;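 active = mean inhibition above about 50% when retested at one dose, limit read from the data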;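 note: plate controls were DMSO wells with completed reaction for no effect and substrate without enzyme for full effect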
# An asterisk follows results filed as active; i = inactive; / = no result shown. The list is not random: actives were taken first. Their share in the collection is about 2.6%.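 Rule for the calls, unless noted: active = mean inhibition above about 50% in the one-dose retest (limit read from the data); inactive = the rest.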
SMILES,UCH37 inh,SENP1 FRET inh,SENP8 block-1,SENP7 inh,SENP8 block-2,SENP6 inh,SENP8 confirm,SENP6 confirm,SENP7 conf,Casp3 select,Luc interf
c1ccc2[nH]c(-c3ccc4c(c3)OCO4)nc2c1,-2.2,-0.1,93.0*,96.9*,-134.4,95.8*,95.7*,96.6*,101.7*,97.3*,96.4*
CC(=O)c1cccc(NC(=O)c2cnn3ccccc23)c1,0.0,1.1,43.5,40.8,16.4,56.6*,40.4,38.6,77.6*,78.3*,56.3*
Oc1ccc(-c2nc3ccccc3s2)c(O)c1,-40.9,-7.5,87.5*,85.9*,-419.3,96.8*,94.6*,94.5*,100.9*,74.8*,77.7*
CCc1cccc(NC(=O)Nc2ccc3c(c2)OCO3)c1,0.8,1.5,-6.3,8.2,5.2,8.8,/,/,/,/,/
O=C(Nc1c[nH]c(=O)[nH]c1=O)c1cccc(F)c1,1.6,-0.7,61.6*,-3.9,14.6,-8.4,10.6,2.9,-9.7,3.3,-7.8
Cc1noc(C)c1C=NNc1ccc2ccccc2n1,-9.2,/,/,/,/,/,/,/,/,/,/
O=C(O)c1ccccc1Nc1ccc(OC(F)F)cc1,3.7,0.8,55.2*,20.6,14.8,10.4,61.2*,60.2*,80.4*,65.6*,73.9*
COc1ccc(-n2cc3ccc([N+](=O)[O-])cc3n2)cc1,-0.1,2.7,78.3*,86.9*,9.3,78.0*,47.1,50.7*,71.6*,59.4*,31.2
Brc1ccc(C=NNc2ccc3ccccc3n2)cc1,-1.3,/,/,/,/,/,/,/,/,/,/
Nn1c(Nc2ccccc2)nc2ccccc21,0.3,1.7,28.4,41.6,24.2,66.7*,50.9*,46.7,81.0*,72.7*,59.0*
O=C(OCC(=O)N(Cc1ccccc1)Cc1ccccc1)c1cccc(O)c1,-0.1,-0.8,0.7,6.1,14.0,-0.1,/,/,/,/,/
Cc1cc2ccccn2c1C(=O)c1ccc(NN=Cc2ccc(C(=O)O)cc2)c([N+](=O)[O-])c1,13.0,/,/,/,/,/,/,/,/,/,/
O=C(O)c1cccc(Nc2ncnc3c2cnn3-c2ccccc2)c1,0.7,2.2,89.8*,89.8*,-43.0,96.9*,94.7*,95.4*,101.4*,49.6,92.5*
CCC(=O)Nc1cccc(-c2ccc(N3CCC(C)CC3)nn2)c1,-0.8,4.0,48.8,59.3*,-43.8,68.7*,20.9,56.0*,83.9*,73.0*,-11.5
COc1ccc2nc(N=C(N)NC(=O)C(C)(C)C)nc(C)c2c1,-82.3,/,/,/,/,/,/,/,/,/,/
Cc1ccnc(NC(=O)c2cc3ccccc3o2)c1,-0.6,-6.6,90.2*,98.6*,-3.9,94.3*,96.0*,96.7*,101.5*,96.6*,94.1*
c1ccc2c(c1)Cc1cc3ccccc3nc1-2,-2.1,-3.4,91.9*,95.1*,0.9,98.1*,8.7,94.9*,100.3*,92.2*,36.3
O=C(ON=C1CCS(=O)(=O)c2sccc21)c1c(F)cccc1F,1.0,/,/,/,/,/,/,/,/,/,/
O=C1CC(c2ccc3c(c2)OCCO3)Oc2ccc([N+](=O)[O-])cc21 (centres undefined),4.3,-0.4,96.4*,97.7*,20.0,99.4*,44.4,98.5*,101.1*,50.6*,20.3
Cc1cc(N=Nc2ccc(Cl)cc2)cc(CN2CCOCC2)c1O,3.8,2.9,-13.4,-7.9,18.7,-7.6,/,/,/,/,/
COc1ccc(NC(=O)c2cc3ccccc3cc2O)cc1,2.4,-22.0,49.8,13.1,20.0,51.2*,24.9,32.9,88.0*,44.3,8.1
C/C(=N\Nc1nccnc1Cl)c1ccc(O)c(C)c1,/,0.3,31.3,93.5*,-28.6,53.8*,43.4,47.5,75.0*,76.5*,55.5*
COc1ccc(OC)c(-c2csc(NC(=O)CSc3ccc(Br)cc3)n2)c1,5.2,1.4,-15.5,-5.4,13.9,-7.3,/,/,/,/,/
Cc1c(NC(=O)c2ccccc2N)cccc1C(=O)O,-9.7,2.6,46.4,70.7*,-99.8,56.0*,73.6*,67.5*,89.0*,24.6,38.8
CCc1nc2ccc(C(=O)Nc3cccc(C(C)=O)c3)cc2nc1CC,1.1,0.1,4.7,3.0,8.3,32.7,/,/,/,/,/
SMILES,UCH37 inh,SENP1 FRET inh,SENP8 block-1,SENP7 inh,SENP8 block-2,SENP6 inh,SENP8 confirm,SENP6 confirm,SENP7 conf,Casp3 select,Luc interf
CCOc1ccc(-c2c(C(=O)NN=Cc3ccco3)nnn2-c2nonc2N)cc1,3.2,/,/,/,/,/,/,/,/,/,/
O=C(Oc1ccccc1)c1ccccc1,2.4,-0.4,/,/,1.5,/,/,/,/,/,/
COC(=O)c1cc(/C=C/c2ccccc2)[nH]n1,/,2.2,37.0,47.4,-4.2,52.3*,49.1,45.9,81.9*,63.5*,15.7
CC(C)(C)N1C(=O)Cc2c1nc(N)c1c(N)nc(N3CCCCC3CO)c(C#N)c21 (centres undefined),-176.7,-54.9,96.5*,94.2*,i,93.1*,19.6,25.5,9.1,0.8,-0.3
Cc1ccc(NC2=Nc3ccccc3CS2)cc1,-3.5,0.8,75.0*,92.0*,27.3,82.9*,49.7,82.6*,94.9*,85.1*,5.8
CCN(C(=S)Nc1cccnc1)c1cccc2ccccc12,-9.1,-2.2,51.4*,54.0*,-376.2,86.9*,-7.5,-3.6,-1.1,-1.4,-5.2
Cc1ccc(NC(=O)c2cccc(C(=O)Nc3ccc(C)cc3C(=O)O)c2)c(C(=O)O)c1,11.8,3.7,24.0,-8.4,5.9,19.5,/,/,/,/,/
Cc1ccc(NC(=O)C(=O)Nc2ccc(C)cn2)nc1,-1.3,0.3,6.2,0.5,12.5,-19.5,/,/,/,/,/
CC(C)COc1ccc(-c2nnc(-c3ccncc3)o2)cc1,-15.1,2.0,26.9,56.6*,-315.7,65.7*,25.0,31.4,41.4,46.5,30.0
